# The list is not random: actives were taken first. Their share in the collection is about 2.2%.
# CAL PDZ FP-1 – blocks peptide binding to human CAL PDZ domain | inhibition, % at 20 µM | purified CAL PDZ, TMR-peptide fluorescence polarization, 1 h | hit rate 0.02% among 330,000;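 active = highest replicate inhibition of at least 40%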;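 also: plate controls were DMSO neutral control wells for no effect and unlabeled competitor peptide control wells for full effect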
#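 System: tagged CAL PDZ domain. Schedule: 1 h room-temperature incubation prior to read. Signal: fluorescence polarization (mP). Measure: percent inhibition from loss of millipolarization.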
# CDK5 p35 inh – blocks human CDK5/p35 kinase activity. Q00535+Q15078. hit rate 0.01% among 330,000. Recombinant CDK5/p35, ADP-Glo luminescence, 60 min. inhibition, % at 10 µM. AID 488839;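 active = highest replicate inhibition of at least 50% and at least 75% of replicates reaching 50%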;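 also: plate controls were DMSO neutral control for no effect and GW8510 at 10 µM for full effect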
# Dyrk1A ADPGlo – blocks rat Dyrk1A kinase activity. Q63470. hit rate 0.43% among 310,000. inhibition, % at 12.5 µM. ADP-Glo luminescence, NFATc1 peptide; in the data active = inhibition above about 50%;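 also: plate controls were vehicle with enzyme for no effect and no enzyme for full effect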
# CAL PDZ FP-2 – inhibitors of human CAL PDZ peptide binding; AID 602252; Q9HD26; purified CAL PDZ, TMR-peptide fluorescence polarization, 1 h; hit rate 0.92% among 300,000; inhibition, % at 24.9 µM;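 active = mean inhibition of at least 30% with at least half of replicates also reaching 30%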;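 also: 0% = DMSO neutral control and 100% = excess unlabeled competitor peptide PRC23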
# Rtt109 HAT inh – inhibitors of Candida albicans Rtt109/Vps75 histone acetyltransferase. inhibition, % at 34.9 µM. hit rate 0.16% among 330,000. purified Rtt109/Vps75, ThioGlo CoA-SH fluorescence, 4 h. AID 540336. Q5AAJ8;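 active = inhibition of at least 50% in every replicate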
# dFosB act – enhances mouse delta FosB homodimer DNA binding. P13346. purified delta FosB, TAMRA-CDK5 oligo fluorescence polarization; percent of positive-control signal above neutral wells. activation, % at 25 µM. hit rate 0.99% among 340,000;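 active = mean activation above about 17%, with every replicate also reaching it, limit read from the data, passing the limit was not always enough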
# Target sequence (P13346 whole entry, looked up): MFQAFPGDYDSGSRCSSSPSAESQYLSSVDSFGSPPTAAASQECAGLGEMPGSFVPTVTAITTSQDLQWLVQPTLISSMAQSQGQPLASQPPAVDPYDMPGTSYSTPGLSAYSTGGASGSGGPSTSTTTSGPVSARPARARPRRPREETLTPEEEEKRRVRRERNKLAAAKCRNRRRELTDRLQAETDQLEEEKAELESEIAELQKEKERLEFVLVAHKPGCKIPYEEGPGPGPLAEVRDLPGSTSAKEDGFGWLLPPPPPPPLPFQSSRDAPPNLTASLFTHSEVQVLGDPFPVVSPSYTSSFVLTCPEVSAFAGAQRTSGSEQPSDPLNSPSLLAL
# * marks the source's active call; other numbers are inactive results; ? = inconclusive; / = no result given.
SMILES,CAL PDZ FP-1,CDK5 p35 inh,Dyrk1A ADPGlo,CAL PDZ FP-2,Rtt109 HAT inh,dFosB act
Nc1nc(Nc2cccc(F)c2)nc(NCc2ccco2)c1[N+](=O)[O-],-1,4,3,/,1,23*
O=C(Cc1ccccc1)c1c[nH]c(C(=O)NC2CCCC2)c1,-1,-1,4,/,2,-2
COCC(C)NC(=O)Cc1ccc(F)cc1 (stereo not given),1,-1,-2,-3,-3,-3
CCOc1ccc(Cl)cc1CNCCCSc1ncccn1,4,-2,1,70*,-6,4
O=C(NCCC1=CCCCC1)C1CCN(C(=O)c2ccc(Br)cc2)CC1,-1,-1,-3,-2,-5,5
CCCCCc1ccc(OCCOCCn2c[n+](C)c3ccccc32)c(CCCCC)c1,-1,0,-11,-2,81*,6
O=C(CCSCCC(=O)NN=Cc1ccccc1O)NN=Cc1ccccc1O,-2,-3,-1,/,-6,36*
CCCCCCCCCCCCCCCC[n+]1ccc(C(N)=O)cc1,0,3,1,0,0,45*
CCCCCCn1nc(C(=O)N(CCCC)c2c(N)n(CCC)c(=O)[nH]c2=O)c2ccccc2c1=O,2,-2,-3,47*,-2,-8
CCN(Cc1ccncc1)C(=O)C1CCC(=O)N(Cc2ccc(Cl)cc2)C1 (stereo not given),-1,3,-12,1,-1,-5
Cc1nn(CC(=O)Nc2ccc3c(c2)nc2n3CCN(C3CCCCC3)C2)c(=O)c2ccccc12,0,0,/,-3,10,27*
Cc1ccc(CSc2ccc(S(=O)(=O)N3CCOCC3)cn2)cc1,0,-1,4,/,1,-4
O=C1CN(Cc2cc(=O)oc3cc4c(cc23)CCC4)CCN1,-1,-2,-6,1,5,-4
CN(c1ccccc1)S(=O)(=O)c1cccc(C(=O)N2CCCCCC2)c1,-1,0,2,39*,-4,-4
O=C(CCC(=O)OCC(=O)c1ccc([N+](=O)[O-])cc1)Nc1ccccc1Cl,-2,0,-12,3,75*,-2
CCC1CCCCN1CCCNC(=O)c1c(O)nc2ccccn2c1=O (stereo not given),-1,-1,-4,78*,-7,5
CCN(CC)CCNc1ncnc2c1sc1nc(N3CCCC3)c3c(c12)CC(C)(C)OC3,0,-2,5,-2,?,23*
O=C(c1ccco1)N1N=C(c2cccs2)CC1c1ccccc1O (stereo not given),-1,2,/,-2,-3,27*
O=C(NCCc1ccccc1)C1CCCN(C(=O)Nc2ccc(F)cc2)C1 (stereo not given),-2,0,-5,/,11,0
CCCc1cc(=O)n2[nH]c(C)c(-c3ccc(OC)cc3)c2n1,19,2,12,-1,-3,-16
CN(C)S(=O)(=O)N1CCN(S(=O)(=O)c2ccccc2)CC1,0,-1,-1,59*,-9,8
O=C(COC(=O)/C=C/c1ccc(Cl)c(Cl)c1)NC1CCCC1,0,0,/,-7,2,-5
CN(C(=O)c1cccc(NC(=O)Cc2cccc(NC(=O)C3CCCN(C(=O)C4CCCC4)C3)c2)c1)C1CC1 (stereo not given),0,-1,-4,3,-3,-7
CC1CN(C(=O)c2ccc(NS(=O)(=O)c3cccc(Cl)c3)cc2)CC(C)O1 (stereo not given),-1,0,0,-1,1,-10
O=C(CN1C(=O)C2C3C=CC(C3)C2C1=O)Nc1ccc(S(=O)(=O)N2CCCCC2)cc1 (stereo not given),0,0,0,-5,11,-5
COc1ccc(CCNC(=O)Cn2nnc(-c3ccc(OC)c(OC)c3)n2)cc1OC,-1,0,/,3,-4,3
CS(=O)(=O)NCCSCc1ccco1,-3,5,/,-4,53*,2
CN(C)N1C(=O)CC(NNC(=O)c2ccncc2)C1=O (stereo not given),-1,-1,-6,-2,-5,-2
CCOC(=O)c1c(N2C(=O)C=CC2=O)sc(C)c1C,-1,3,-5,-2,69*,-13
